According to publication PMC4576993 (Leukemia, 2011):
Where “and” joins values, the source holds several entries; their conditions need not be identical. Equal values may be shown once.

Experiments:
[1] = tested on: relapsed or refractory leukemia; test: Clinical response; format: in vivo, human
How it was run: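 Dosing was a ~10 min IV infusion, either weekly (days 1, 8, 15; 18–90 mg/m2) or twice weekly (days 1, 4, 8, 11; 9–50 mg/m2), in 28-day cycles, up to 4(+2) cycles. Marrow aspirate or biopsy and peripheral blood were taken at each cycle end (~day 28). Response followed IWG criteria: MLFS was marrow blasts <5%; CR added no circulating blasts, no extramedullary disease, neutrophils >1×10^9/l and platelets ≥100×109/l; CRp was CR with incomplete platelet recovery.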

[2] = tested on: phosphorylated H2AX (γH2AX) in peripheral blood blasts; test: γH2AX in patient peripheral blood blasts by flow cytometry; format: in vivo, human
How it was run: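 Peripheral blood blasts from 10 weekly-schedule patients were sampled on days 1 and 8, predose and 2 h postdose. Ficoll-enriched cells were fixed in 70% ethanol at 4 °C and stained in TBS/4% FBS/0.1% Triton X-100. Primary was anti-phospho-Ser139 H2AX or IgG1 isotype (1:500, 2 h), then Alexa488 anti-mouse (1:200, 1 h) with 5 μg/ml RNase, then 2% formaldehyde. Flow cytometry used […]. %γH2AX-positive was set against isotype overlays.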

[3] = tested on: P-glycoprotein; conditions: cited from earlier work
[4] = patients with solid tumors, up to 75 mg/m^2/28-day cycle; cited from earlier work
[5] = non-clinical toxicology studies; no reference given; cited from earlier work

## CN[C@H]1CN(c2ccc3c(=O)c(C(=O)O)cn(-c4nccs4)c3n2)C[C@@H]1OC [vosaroxin, (+)-1,4-dihydro-7-(trans-3-methoxy-4-methylamino-1-pyrrolidinyl)-4-oxo-1-(2-thiazolyl)-1,8-naphthyridine-3-carboxylic acid]
[1]; 16 patients
  Median time to morphologic leukemia-free state after first dose: 32.5 days
  Time to morphologic leukemia-free state after first dose, range: 21–51 days
[1]; 73 treated patients, both schedules
  Patients with response of CR or CRp: Five
[1]; both schedules
  Additional patients with morphologic leukemia-free state (beyond CR/CRp): 11 patients
[1]; five responding patients
  Duration of CR/CRp responses, range: 1.7–19.2 months
  Median duration of CR/CRp responses: 3.1 months
[1]; once weekly with ≥50 mg/m^2
  Patients achieving morphologic leukemia-free state: 12 patients
[1]; twice weekly with ≥30 mg/m^2
  Patients achieving morphologic leukemia-free state: 4 patients
[1]; weekly time above threshold
  Time plasma concentration >1 μmol/l in the other two patients with CR or CRp: 10 h and 16 h
[2]; day 1, 2 h postdose, patients with blasts ≥5%
  Increase in γH2AX: 1.8 fold
[2]; day 1, 2 h postdose, patients with bone marrow blasts <5% after treatment
  Increase in γH2AX: 2.6 fold
[2]; day 8, 2 h postdose, patients with blasts ≥5%
  Increase in γH2AX: 1.7 fold
[2]; day 8, 2 h postdose, patients with bone marrow blasts <5% after treatment
  Increase in γH2AX: 3.8 fold
[2]; weekly schedule, 50 mg/m^2 or higher, 2 h postdose day 1
  Patients with increased γH2AX after the first dose: 7 of 10
[2]; weekly schedule, day 8 predose
  Patients with γH2AX higher than at baseline before treatment on day 8: 9 of 10
[3]
  Substrate for P-glycoprotein: not a substrate for P-glycoprotein
[4]
  Primary DLT: myelosuppression
[5]
  Primary adverse effects: myelosuppression and gastrointestinal toxicity
